Measured values published in the RNAGym collection of RNA variant scans (doi:10.1038/nmeth.2970).

B1: NELF-E aptamer (parent)
chain: CCCAACGACUGCCGAGCGAGAUUACGCUUGAGCGCCCCACUGAGGAUGCCCACGGGCGAUUGGGGCACGG

Variants of: B1
Test: HiTS-RAP
Conditions: with NELF-E (Drosophila)
In short: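 Kd came from weighted Hill fits to the first binding curve, with intensities normalised to sequencing intensity and averaged per sequence, keeping only fits whose variance was below 1,000,000. That curve was imaged on an Illumina GAIIx flowcell, where sequenced aptamer DNA templates with a T7 promoter and ter site had been transcribed in situ by T7 RNA polymerase and halted by GST-Tus (30 minutes, 37°C). Before each image, clusters equilibrated for 30 minutes at room temperature with NELF-E-mOrange at 0.064 to 1000 nM in HEPES binding buffer.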
In the case of CCCAACGAGUGCCGAGCGAGAUUACGCUUGAGCGUCCCACUGAGGAUGCCCACGGGCGAUUGGGGCACGG [C9G C35U], the Kd is reported as 14.3 nM.
With CCCAACGAGUGCCGAGCGAGAUUACGCUUGAGCGGCCCACUGAGGAUGCCCACGGGCGAUUGGGGCACGG [C9G C35G] the Kd was 7.59 nM.
With CCCAACGAGUGCCGAGCGAGAUUACGCUUGAGCGCCCCACUGAGGAUGCCCACGGGCGAUUGGGGCGCGG [C9G A67G] the Kd was 6.17 nM.
With CCCAACGAGUGCCGAGCGAGAUUACGCUUGAGCGCCCCACUGAGGAUGCCCACGGGCGAUUGGGGCUCGG [C9G A67U] the Kd was 8.77 nM.
Work on CCCAACGAGUGCCGAGCGAGAUUACGCUUGAGCGCCCCACUGAGGAUGCCCCCGGGCGAUUGGGGCACGG [C9G A52C] yielded a Kd of 7.38 nM.
Work on CCCAACGAGUGCCGAGCGAGAUUACGCUUGAGCGCCCCACUGAGGAUGCCCUCGGGCGAUUGGGGCACGG [C9G A52U] yielded a Kd of 14.9 nM.
In the case of CCCAACGAGUGCCGAGCGAGAUUACGCUUGAGCGCCCCACUGAGGAUGCCCGCGGGCGAUUGGGGCACGG [C9G A52G], the Kd is reported as 4.79 nM.
CCCAACGAGUGCCGAGCGAGAUUACGCUUGGGCGCCCCACUGAGGAUGCCCACGGGCGAUUGGGGCACGG [C9G A31G] showed a Kd of 8.03 nM.
For CCCAACGAGUGCCGAGCGAGAUUACGCUUGUGCGCCCCACUGAGGAUGCCCACGGGCGAUUGGGGCACGG [C9G A31U], the Kd was 7.5 nM.
CCCAACGUCUGCCGAGCGAGAUCACGCUUGAGCGCCCCACUGAGGAUGCCCACGGGCGAUUGGGGCACGG [A8U U23C] showed a Kd of 5.3 nM.
CCCAACGUCUGCCGAGCGAGAUGACGCUUGAGCGCCCCACUGAGGAUGCCCACGGGCGAUUGGGGCACGG [A8U U23G] was tested, and the Kd was 6.17 nM.
In the case of CCCAACGAGUGCCGAGCGAGAUUACGCUUGAGCGCCCCGCUGAGGAUGCCCACGGGCGAUUGGGGCACGG [C9G A39G], the Kd is reported as 9.62 nM.
Variant CCCAACGAGUGCCGAGCGAGAUUACGCUUGAGCGCCCCUCUGAGGAUGCCCACGGGCGAUUGGGGCACGG [C9G A39U] has a Kd of 29.8 nM.
Work on CCCAACGAAUGCCGAGCGAGAGUACGCUUGAGCGCCCCACUGAGGAUGCCCACGGGCGAUUGGGGCACGG [C9A U22G] yielded a Kd of 3.88 nM.
CCCAACGAGUGCCGAGCGAGAUUACGCUUGAGCGCCCCACUGAGGAUGCCCACGGGCGUUUGGGGCACGG [C9G A59U] showed a Kd of 30.4 nM.
For CCCAACGAGUGCCGAGCGAGAUUACGCUUGAGCGCCCCACUGAGGAUGCCCACGGGCGGUUGGGGCACGG [C9G A59G], the Kd was 64.3 nM.
In the case of CCCAACGUCUGCCGAGCGAGAUUACGCUUGAGCGCCCCACUGAGGAUGCCCACGUGCGAUUGGGGCACGG [A8U G55U], the Kd is reported as 7.57 nM.
Work on CCCAACGUCUGCCGAGCGAGAUUACGCUUGAGCGCCCCACUGAGGAUGCCCACGAGCGAUUGGGGCACGG [A8U G55A] yielded a Kd of 8.25 nM.
CCCAACGUCUGCCGAGCGAGAUUACGCUUGAGCGCCCCACUGAGGAAGCCCACGGGCGAUUGGGGCACGG [A8U U47A] showed a Kd of 15.7 nM.
CCCAACGUCUGCCGAGCGAGAUUACGCUUGAGCGCCCCACUGAGGAGGCCCACGGGCGAUUGGGGCACGG [A8U U47G] gave a Kd of 5.6 nM.
With CCCAACGAGUGCCGAGCGAGAUUACGCUUGAGCGCCACACUGAGGAUGCCCACGGGCGAUUGGGGCACGG [C9G C37A] the Kd was 15.8 nM.
CCCAACGAGUGCCGAGCGAGAUUACGCUUGAGCGCCUCACUGAGGAUGCCCACGGGCGAUUGGGGCACGG [C9G C37U] gave a Kd of 16.1 nM.
Variant CCCAACGUCUGCCGAGCGAGAUUACGCUUGAGCGCCCCACUGAGGAUGCCCACGGGCGAUUAGGGCACGG [A8U G62A] has a Kd of 19.2 nM.
For CCCAACGUCUGCCGAGCGAGAUUACGCUUGAGCGCCCCACUGAGGAUGCCCACGGGCGAUUUGGGCACGG [A8U G62U], the Kd was 10 nM.
Variant CCCAACGAGUGCCGAGCGGGAUUACGCUUGAGCGCCCCACUGAGGAUGCCCACGGGCGAUUGGGGCACGG [C9G A19G] has a Kd of 5.58 nM.
With CCCAACGAGUGCCGAGCGUGAUUACGCUUGAGCGCCCCACUGAGGAUGCCCACGGGCGAUUGGGGCACGG [C9G A19U] the Kd was 7.14 nM.
In the case of CCCAACGAGUGGCGAGCGAGAUUACGCUUGAGCGCCCCACUGAGGAUGCCCACGGGCGAUUGGGGCACGG [C9G C12G], the Kd is reported as 5.75 nM.
Work on CCCAACGAGUGUCGAGCGAGAUUACGCUUGAGCGCCCCACUGAGGAUGCCCACGGGCGAUUGGGGCACGG [C9G C12U] yielded a Kd of 5.9 nM.
CCCAACGAGUGACGAGCGAGAUUACGCUUGAGCGCCCCACUGAGGAUGCCCACGGGCGAUUGGGGCACGG [C9G C12A] gave a Kd of 4.67 nM.
Variant CCCAACGAGUGCCGAGGGAGAUUACGCUUGAGCGCCCCACUGAGGAUGCCCACGGGCGAUUGGGGCACGG [C9G C17G] has a Kd of 5.43 nM.
CCCAACGAGUGCCGAGUGAGAUUACGCUUGAGCGCCCCACUGAGGAUGCCCACGGGCGAUUGGGGCACGG [C9G C17U] showed a Kd of 4.67 nM.
With CCCAACGUCUGCCGAGCGAGAGUACGCUUGAGCGCCCCACUGAGGAUGCCCACGGGCGAUUGGGGCACGG [A8U U22G] the Kd was 6.1 nM.
CCCAACGUCUGCCGAGCGAGACUACGCUUGAGCGCCCCACUGAGGAUGCCCACGGGCGAUUGGGGCACGG [A8U U22C] showed a Kd of 5.14 nM.
CCCAACGUCAGCCGAGCGAGAUUACGCUUGAGCGCCCCACUGAGGAUGCCCACGGGCGAUUGGGGCACGG [A8U U10A] was tested, and the Kd was 6.91 nM.
For CCCAACGUCCGCCGAGCGAGAUUACGCUUGAGCGCCCCACUGAGGAUGCCCACGGGCGAUUGGGGCACGG [A8U U10C], the Kd was 5.96 nM.
With CCCAACGUCGGCCGAGCGAGAUUACGCUUGAGCGCCCCACUGAGGAUGCCCACGGGCGAUUGGGGCACGG [A8U U10G] the Kd was 5.41 nM.
CCCAACGAGUGCCGAGCGAGAUUACGCUUGAGCGCCCCACUGUGGAUGCCCACGGGCGAUUGGGGCACGG [C9G A43U] gave a Kd of 80.5 nM.
In the case of CCCAACGAGUGCCGAGCGAGAUUACGCUUGAGCGCCCCACUGGGGAUGCCCACGGGCGAUUGGGGCACGG [C9G A43G], the Kd is reported as 30.4 nM.
